“And” between values parts separate entries of the source, which are not always exact repeats. Equal values may be shown once. One block for each compound: values may come before it.
How the values were obtained:
Substance-P receptor [1] = target: T1, Substance-P receptor (Homo sapiens, UniProt P25103); test: Displacement of [125I]substance P from human NK1 receptor expressed in CHO cells in the presence of 50 percent human serum; type: cell-based
Substance-P receptor [2] = target: T1, Substance-P receptor; test: Displacement of [125I]substance P from human NK1 receptor expressed in CHO cells; type: cell-based
In short: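 Competition binding: [125I]-labelled substance P displaced from cloned human NK1 receptor expressed in CHO cells; IC50 reported as mean of n = 3.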

Gerbillinae [3] = test: Inhibition of GR-73632-induced foot tapping in gerbils at 3 mg/kg, iv after 24 hrs; type: functional; conditions: for inhibition in vivo at 3 mg/kg: Gerbillinae, iv, 24 h
In short: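 Gerbils dosed iv at 3 mg/kg; foot tapping induced by NK1 agonist GR73632 evaluated 24 h post-dose; percent inhibition of the tapping response.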

Substance-P receptor [4] = target: T1, Substance-P receptor; test: Antagonist activity at human NK1 receptor expressed in CHO cells assessed as inhibition of substance P-induced inositol phosphate generation at 100 nM; type: functional, cell-based
Gerbillinae [5] = test: Inhibition of GR-73632-induced foot tapping in gerbils at 1 mg/kg, iv after 0.1 hrs; type: functional
[6] = Half life in rat; type: ADME, organism-based; conditions: in vivo
[7] = Plasma clearance in rhesus monkey; type: ADME, organism-based, Macaca mulatta
[8] = Oral bioavailability in dog; type: ADME, organism-based, Canis lupus familiaris; conditions: in vivo
Gerbillinae [9] = test: Inhibition of GR-73632-induced foot taping in iv dosed gerbils after 1 hr; type: functional; conditions: read-out: ID50 (the source's name)
[10] = Stability in rat microsomes assessed as compound remaining after 60 mins; type: ADME, Microsome; conditions: read-out: Stability
[11] = Ratio of drug level in brain to plasma in rat at 1 mg/kg, iv after 4 hrs; type: ADME, organism-based; design: dose 1 mg/kg, route intravenous; conditions: brain and plasma
[12] = Plasma clearance in rat; type: ADME, organism-based
[13] = Stability in human microsomes assessed as compound remaining after 60 mins; type: ADME, Microsome; conditions: read-out: Stability
[14] = Half life in dog; type: ADME, organism-based, Canis lupus familiaris; conditions: in vivo
[15] = Potency (IC50) in iv dosed gerbil brain after 1 hr; conditions: gerbillinae
[16] = Volume of distribution in rhesus monkey; type: ADME, organism-based, Macaca mulatta; conditions: in vivo
[17] = Volume of distribution in dog; type: ADME, organism-based, Canis lupus familiaris; conditions: in vivo
[18] = Oral bioavailability in rhesus monkey; type: ADME, organism-based, Macaca mulatta; conditions: in vivo
[19] = Plasma clearance in dog; type: ADME, organism-based, Canis lupus familiaris
[20] = Oral bioavailability in rat; type: ADME, organism-based; conditions: in vivo
[21] = Stability in rhesus monkey microsomes assessed as compound remaining after 60 mins; type: ADME, Macaca mulatta, Microsome; conditions: read-out: Stability
[22] = target: T2, PXR (nuclear receptor subfamily 1 group I member 2) (Homo sapiens, UniProt O75469); test: inhibition of human PXR at 10 uM
T2 sequence (O75469 whole entry): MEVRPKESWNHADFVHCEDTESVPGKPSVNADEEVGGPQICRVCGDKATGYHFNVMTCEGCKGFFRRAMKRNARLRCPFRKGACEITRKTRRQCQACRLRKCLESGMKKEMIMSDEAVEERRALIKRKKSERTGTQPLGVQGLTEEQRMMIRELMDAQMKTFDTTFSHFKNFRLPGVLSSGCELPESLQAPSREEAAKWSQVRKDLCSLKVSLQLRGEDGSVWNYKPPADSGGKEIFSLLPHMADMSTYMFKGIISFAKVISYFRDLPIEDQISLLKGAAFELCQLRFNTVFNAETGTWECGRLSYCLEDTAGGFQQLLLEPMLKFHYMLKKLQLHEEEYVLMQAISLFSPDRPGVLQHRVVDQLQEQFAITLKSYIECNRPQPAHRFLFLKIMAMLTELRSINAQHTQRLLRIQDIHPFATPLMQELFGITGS

[23] = Displacement of diltiazem […] from calcium channel
In short: (§1)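 Ion-channel binding assay; IC50 values calculated for sodium channel and for calcium channel (diltiazem site).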

Cytochrome P450 2C9 = Cytochrome P450 2C9 (Homo sapiens, UniProt P11712); test: Inhibition of CYP2C9; type: ADME
Gerbillinae [24] = test: Inhibition of GR-73632-induced foot taping in iv dosed gerbils after 24 hrs; type: functional; conditions: read-out: ID50 (the source's name)
Cytochrome P450 2D6 = Cytochrome P450 2D6 (Homo sapiens, UniProt P10635); test: Inhibition of CYP2D6; type: ADME
[25] = Induction of CYP3A4 expression in human LS180 cells relative to rifampin; type: ADME, cell-based
In short: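 Human LS180 cells treated with test compound at 10 µM. CYP3A4 induction is expressed as fold induction.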

[26] = Potency (IC50) in iv dosed gerbil after 1 hr; conditions: gerbillinae, plasma
[27] = Stability in dog microsomes assessed as compound remaining after 60 mins; type: ADME, Canis lupus familiaris, Microsome; conditions: read-out: Stability
[28] = Inhibition of sodium channel; in short: as §1
Cytochrome P450 3A4 = Cytochrome P450 3A4 (Homo sapiens, UniProt P08684); test: Inhibition of CYP3A4; type: ADME
[29] = Volume of distribution in rat; type: ADME, organism-based; conditions: in vivo
[30] = Half life in rhesus monkey; type: ADME, organism-based, Macaca mulatta; conditions: in vivo
Gerbillinae [31] = test: Inhibition of GR-73632-induced foot tapping in gerbils at 1 mg/kg, iv after 1 hr; type: functional
In short: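 Gerbils given 1 mg/kg iv; GR73632-induced foot tapping challenged 1 h after dosing; inhibition of tapping scored.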

T1 sequence (P25103 whole entry): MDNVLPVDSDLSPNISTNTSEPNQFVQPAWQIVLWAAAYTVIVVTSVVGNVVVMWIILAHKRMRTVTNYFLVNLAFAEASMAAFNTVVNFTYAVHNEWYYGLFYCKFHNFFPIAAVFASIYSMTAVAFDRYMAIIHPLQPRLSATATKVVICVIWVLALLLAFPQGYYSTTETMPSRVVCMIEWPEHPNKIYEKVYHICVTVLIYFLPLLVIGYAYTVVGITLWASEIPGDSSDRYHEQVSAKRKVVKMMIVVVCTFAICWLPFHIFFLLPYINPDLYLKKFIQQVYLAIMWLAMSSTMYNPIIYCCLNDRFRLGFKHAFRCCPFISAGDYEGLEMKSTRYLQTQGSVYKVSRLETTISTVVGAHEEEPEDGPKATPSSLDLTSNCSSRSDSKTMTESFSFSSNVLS
Chain of Cytochrome P450 2D6 (P10635 whole entry): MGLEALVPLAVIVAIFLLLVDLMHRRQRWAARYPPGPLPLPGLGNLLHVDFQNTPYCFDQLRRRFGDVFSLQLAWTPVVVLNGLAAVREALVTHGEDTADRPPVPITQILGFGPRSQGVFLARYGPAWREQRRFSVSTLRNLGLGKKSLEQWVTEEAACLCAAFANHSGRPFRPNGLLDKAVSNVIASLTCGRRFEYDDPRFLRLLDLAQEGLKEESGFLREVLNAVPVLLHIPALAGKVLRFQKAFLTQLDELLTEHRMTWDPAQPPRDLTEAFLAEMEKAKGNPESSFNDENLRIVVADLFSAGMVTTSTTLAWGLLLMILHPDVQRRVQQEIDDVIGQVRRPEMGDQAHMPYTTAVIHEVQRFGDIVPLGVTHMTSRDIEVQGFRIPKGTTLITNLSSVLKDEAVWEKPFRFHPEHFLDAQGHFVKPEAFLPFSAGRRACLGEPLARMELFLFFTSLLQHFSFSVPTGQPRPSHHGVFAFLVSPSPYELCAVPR
Chain of Cytochrome P450 2C9 (P11712 whole entry): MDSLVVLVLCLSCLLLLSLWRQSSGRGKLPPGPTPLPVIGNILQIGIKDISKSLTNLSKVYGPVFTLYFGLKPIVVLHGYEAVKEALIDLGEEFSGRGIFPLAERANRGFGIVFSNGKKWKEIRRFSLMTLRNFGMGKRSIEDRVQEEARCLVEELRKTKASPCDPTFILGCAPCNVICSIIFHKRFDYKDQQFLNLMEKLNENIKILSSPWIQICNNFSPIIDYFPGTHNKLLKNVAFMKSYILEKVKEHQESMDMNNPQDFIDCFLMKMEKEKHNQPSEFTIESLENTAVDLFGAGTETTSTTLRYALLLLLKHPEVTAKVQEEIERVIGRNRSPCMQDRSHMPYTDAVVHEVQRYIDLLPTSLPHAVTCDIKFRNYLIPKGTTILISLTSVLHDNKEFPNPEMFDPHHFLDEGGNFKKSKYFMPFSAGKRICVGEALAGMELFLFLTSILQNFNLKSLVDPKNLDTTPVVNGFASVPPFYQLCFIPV
Chain of Cytochrome P450 3A4 (P08684 whole entry): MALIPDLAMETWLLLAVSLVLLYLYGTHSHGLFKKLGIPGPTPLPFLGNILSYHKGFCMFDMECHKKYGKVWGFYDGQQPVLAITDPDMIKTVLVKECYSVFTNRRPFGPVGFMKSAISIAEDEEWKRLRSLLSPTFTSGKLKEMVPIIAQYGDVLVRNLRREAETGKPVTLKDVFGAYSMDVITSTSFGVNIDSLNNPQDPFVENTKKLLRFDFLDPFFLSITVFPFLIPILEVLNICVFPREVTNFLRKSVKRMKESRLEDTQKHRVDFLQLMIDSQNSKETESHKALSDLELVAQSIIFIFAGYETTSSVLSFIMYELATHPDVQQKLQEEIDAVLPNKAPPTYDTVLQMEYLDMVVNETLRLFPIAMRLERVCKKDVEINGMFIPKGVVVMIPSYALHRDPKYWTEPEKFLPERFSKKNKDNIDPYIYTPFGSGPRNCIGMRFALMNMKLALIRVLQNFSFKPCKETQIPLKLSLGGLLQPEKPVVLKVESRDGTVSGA

IC50 (Substance-P receptor [1]): 43.1 nM
IC50 (Substance-P receptor [2]): 0.3 nM
inhibition of substance P-induced inositol phosphate generation (Substance-P receptor [4]): 91%
SMILES: CC(=O)N1C[C@H](O[C@H](C)c2cc(C(F)(F)F)cc(C(F)(F)F)c2)[C@@H](c2ccc(F)cc2)[C@@H]1CO
inhibition in vivo at 3 mg/kg (Gerbillinae [3]): 0%
inhibition in vivo at 1 mg/kg (Gerbillinae [5]): 49%

half-life [6]: 13 h
clearance [7]: 1 mL/min/kg
bioavailability [8]: 98%
remaining at 1 h [10]: 60%
Kp at 4 h [11]: 1
IC50 (Substance-P receptor [1]): 0.91 nM
clearance [12]: 5.1 mL/min/kg
remaining at 1 h [13]: 54%
half-life [14]: 128 h
IC50 at 1 h [15]: 3.8 nM
Vd [16]: 2.6 L/kg
Vd [17]: 2.8 L/kg
bioavailability [18]: 68%
IC50 (Substance-P receptor [2]): 0.08 nM
clearance [19]: 0.8 mL/min/kg
bioavailability [20]: 93%
remaining at 1 h [21]: 23%
inhibition at 10 µM [22]: 31%
IC50 [23]: 9400 nM and 2600 nM
INH (Cytochrome P450 2C9): > 100 µM
INH (Cytochrome P450 2D6): 62.2 µM
Ratio [25]: 13
IC50 at 1 h [26]: 8.4 nM
remaining at 1 h [27]: 73%
IC50 [28]: 4360 nM and 2600 nM
INH (Cytochrome P450 3A4): > 100 µM
Vd [29]: 4.2 L/kg
half-life [30]: 80.4 h
SMILES: C[C@@H](O[C@H]1CN2C(=O)C(O)C[C@H]2[C@@H]1c1ccc(F)cc1)c1cc(C(F)(F)F)cc(C(F)(F)F)c1 (stereo in doubt; 2b)
ED50 (Gerbillinae [9]): 0.02 mg/kg
ED50 (Gerbillinae [24]): 0.016 mg/kg
inhibition (INH) (Gerbillinae [3]; 3 mg/kg): 100%

IC50 (Substance-P receptor [1]): 2.2 nM
inhibition of substance P-induced inositol phosphate generation (Substance-P receptor [4]): 67%
SMILES: C[C@@H](O[C@H]1CN2C(=O)CC[C@H]2[C@@H]1c1ccc(F)cc1)c1cc(C(F)(F)F)cc(C(F)(F)F)c1
inhibition in vivo at 3 mg/kg (Gerbillinae [3]): 100%
inhibition in vivo at 1 mg/kg (Gerbillinae [5]): 100%
inhibition in vivo at 1 mg/kg (Gerbillinae [31]): 100%

— ChEMBL document CHEMBL1155387, “Substituted fused bicyclic pyrrolizinones as potent, orally bioavailable hNK1 antagonists” (Bioorg Med Chem Lett, 2010)
